Assay results from paper PMC3319156 (Journal of Medicinal Chemistry, 2011).

Assays:
[1] = tested on: cultured melanoma, breast, prostate, and pancreatic tumor cell lines; details: cited from earlier work
[2] = target: Tyr705 of Stat3 (Homo sapiens, UniProt P40763); experiment: Inhibition of constitutive Stat3 Tyr705 phosphorylation in MDA-MB-468 cells; assay type: cell-based; details: for concentration at which pStat3 was completely inhibited / concentration with noticeable inhibition of pStat3: MDA-MB-468, 2 h treatment, western blot; for time at which pStat3 formation was completely inhibited / time for which complete inhibition of pStat3 was sustained: MDA-MB-468, single dose of 5 µM; for effect on pStat3 band at 25 µM: MDA-MB-468, 25 µM
In short: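 MDA-MB-468 cells (4 × 10^5/well) were grown overnight in DMEM with 10% FCS. Prodrug was given from a 10 mM DMSO stock prepared fresh, for 2 h, or over a time course. After ice-cold PBS washes, cells were lysed (Hepes pH 7.4, Triton X-100, NaF, vanadate, protease inhibitors). 12 µg protein went on 8% SDS-PAGE/PVDF with 5% BSA block. Blots were probed for pStat3 Y705 by ECL, stripped at 50°C, and reprobed for total Stat3.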

[3] = target: T1, Stat3 (Homo sapiens, UniProt P40763); experiment: Inhibition of constitutive Stat3 phosphorylation in BT20 breast tumor cells; assay type: cell-based; details: screen
[4] = target: T1, Stat3; experiment: EGF-stimulated Stat3 phosphorylation in MDA-MB-468 cells; assay type: cell-based; details: MDA-MB-468, 5 µM, 1.5 h then EGF 30 min
[5] = tested on: Tyr694 of Stat5; experiment: Stat5 Tyr694 phosphorylation in MDA-MB-468 cells; assay type: cell-based; details: MDA-MB-468, 5 µM, 1.5 h then EGF 30 min
[6] = tested on: Ser473 of Akt; experiment: Akt Ser473 phosphorylation in MDA-MB-468 cells; assay type: cell-based; details: MDA-MB-468, 5 µM, 1.5 h then EGF 30 min
[7] = tested on: Tyr861 of the focal adhesion kinase (FAK); experiment: Constitutive FAK Tyr861 phosphorylation in MDA-MB-468 cells; assay type: cell-based; details: MDA-MB-468, 2 h treatment
In short: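 Constitutive signal, no stimulus: MDA-MB-468 cells were plated overnight in DMEM/10% FCS and given test compound from a 10 mM DMSO stock for 2 h. Cells were lysed in Hepes pH 7.4 detergent buffer with phosphatase and protease inhibitors. Protein was separated by SDS-PAGE, blotted to PVDF, blocked with 5% BSA, and probed for pTyr861 FAK and total FAK.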

[8] = target: T2, Tyr701 of Stat1 (Homo sapiens, UniProt P42224); experiment: IFNγ-stimulated Stat1 Tyr701 phosphorylation in MDA-MB-468 cells; assay type: cell-based; details: MDA-MB-468, 1.5 h then 30 min IFNγ
T2 sequence (P42224 1-750): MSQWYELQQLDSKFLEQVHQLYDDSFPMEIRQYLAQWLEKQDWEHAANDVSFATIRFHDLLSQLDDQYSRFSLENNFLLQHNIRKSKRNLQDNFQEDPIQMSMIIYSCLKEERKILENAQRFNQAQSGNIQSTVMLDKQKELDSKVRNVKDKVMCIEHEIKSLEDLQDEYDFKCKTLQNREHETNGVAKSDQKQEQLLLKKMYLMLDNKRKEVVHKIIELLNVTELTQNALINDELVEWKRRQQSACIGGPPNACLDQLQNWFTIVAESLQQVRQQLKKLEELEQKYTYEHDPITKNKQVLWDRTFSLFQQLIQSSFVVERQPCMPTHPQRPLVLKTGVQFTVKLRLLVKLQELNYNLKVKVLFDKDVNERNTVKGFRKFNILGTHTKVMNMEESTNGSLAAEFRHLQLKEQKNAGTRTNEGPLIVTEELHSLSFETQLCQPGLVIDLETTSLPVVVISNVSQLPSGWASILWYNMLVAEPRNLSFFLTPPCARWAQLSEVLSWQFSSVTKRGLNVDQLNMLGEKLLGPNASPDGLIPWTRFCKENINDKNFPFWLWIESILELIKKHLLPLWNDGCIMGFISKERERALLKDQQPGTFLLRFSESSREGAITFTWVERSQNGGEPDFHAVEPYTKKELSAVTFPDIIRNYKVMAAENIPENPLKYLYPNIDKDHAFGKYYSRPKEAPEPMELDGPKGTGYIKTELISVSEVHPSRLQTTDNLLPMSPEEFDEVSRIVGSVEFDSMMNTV
In short: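 MDA-MB-468 cells were prepared as for the Stat3 assay (plated overnight in DMEM/10% FCS) and exposed to increasing test compound concentrations for 1.5 h. Interferon γ was then added at 25 ng/mL for 30 min. Lysates were run on PAGE, blotted to PVDF, and probed for pTyr701 Stat1 and total Stat1 with chemiluminescent detection.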

[9] = tested on: MDA-MB-468 cells; experiment: Cytotoxicity to MDA-MB-468 cells, MTT assay; assay type: cell-based; details: MDA-MB-468, treated daily for three days
In short: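 MDA-MB-468 cells in DMEM with 10% FBS were plated at 1500 cells/well in triplicate, and the medium was changed the next day. Prodrug was dissolved fresh in ethanol to a 10 mM stock, diluted, and added. Further doses went into the same medium at 24 and 48 h, with final ethanol below 1%. Viability was read by MTT.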

[10] = tested on: H528; experiment: Growth inhibition of H528 NSCLC cells; assay type: cell-based; details: H528, 5–10 µM, data not shown
[11] = tested on: Tyr861 of FAK; details: tumor cells; cited from earlier work

Tyr705 of Stat3, sequence (P40763 whole entry): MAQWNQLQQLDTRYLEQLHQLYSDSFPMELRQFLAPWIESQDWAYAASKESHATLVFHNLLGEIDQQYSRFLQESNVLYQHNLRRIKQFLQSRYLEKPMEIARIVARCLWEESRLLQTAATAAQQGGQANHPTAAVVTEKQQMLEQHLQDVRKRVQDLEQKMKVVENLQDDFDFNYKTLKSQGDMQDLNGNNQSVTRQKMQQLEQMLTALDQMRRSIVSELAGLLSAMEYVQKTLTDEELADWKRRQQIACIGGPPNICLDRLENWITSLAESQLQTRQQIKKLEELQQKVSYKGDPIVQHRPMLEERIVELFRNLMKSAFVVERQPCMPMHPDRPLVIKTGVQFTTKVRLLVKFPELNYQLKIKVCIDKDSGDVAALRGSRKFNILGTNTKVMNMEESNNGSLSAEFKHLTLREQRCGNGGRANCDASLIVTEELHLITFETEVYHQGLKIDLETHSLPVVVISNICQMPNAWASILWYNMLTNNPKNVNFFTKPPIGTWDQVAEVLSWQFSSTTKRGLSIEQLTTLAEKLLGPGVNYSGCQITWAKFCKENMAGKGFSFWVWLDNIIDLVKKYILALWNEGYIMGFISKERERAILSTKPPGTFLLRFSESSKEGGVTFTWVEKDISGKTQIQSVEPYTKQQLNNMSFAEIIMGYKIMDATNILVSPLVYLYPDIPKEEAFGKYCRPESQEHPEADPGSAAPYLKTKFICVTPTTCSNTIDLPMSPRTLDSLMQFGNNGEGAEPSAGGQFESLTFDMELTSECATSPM
T1 sequence (P40763 whole entry): as above

SMILES: Cc1cc(Nc2nc(N[C@@H](C)c3ncc(F)cn3)ncc2Cl)n[nH]1 [AZD1480]
- cytotoxicity at concentrations that completely eliminated Tyr705 phosphorylation [1]: not cytotoxic

SMILES: CC(C)(C)c1nc2c3cc[nH]c(=O)c3c3cc(F)ccc3c2[nH]1 [P6]
- cytotoxicity at concentrations that completely eliminated Tyr705 phosphorylation [1]: not cytotoxic

SMILES: C/C(=C\C(=O)N[C@H]1CCc2cccc3c2N(C1=O)[C@H](C(=O)N[C@@H](CCC(N)=O)C(=O)NCc1ccccc1)C3)c1ccc(C(F)(F)P(=O)(OCOC(=O)C(C)(C)C)OCOC(=O)C(C)(C)C)cc1 [compound 32]
- effect on level of pStat3 ([2]; MDA-MB-468, 2 h, increasing concentrations): reduced the level of pStat3 in a dose-dependent manner

SMILES: C[C@H](CCC(N)=O)NC(=O)[C@@H]1Cc2cccc3c2N1C(=O)[C@@H](NC(=O)/C=C/c1ccc(C(F)(F)P(=O)(OCOC(=O)C(C)(C)C)OCOC(=O)C(C)(C)C)cc1)CC3 [compound 33]
- concentration at which pStat3 was completely inhibited [2]: 0.5 µM
- concentration with noticeable inhibition of pStat3 [2]: 0.1 µM

SMILES: CCCC[C@H](NC(=O)/C=C(\C)c1ccc(C(F)(F)P(=O)(OCOC(=O)C(C)(C)C)OCOC(=O)C(C)(C)C)cc1)C(=O)N1C[C@H]2C[C@H]2[C@H]1C(=O)N[C@@H](CCC(N)=O)C(C)OCc1ccccc1 (stereo partly drawn) [compound 35]
- concentration at which pStat3 was completely inhibited [2]: 0.5 µM
- time at which pStat3 formation was completely inhibited [2]: 30 min
- time for which complete inhibition of pStat3 was sustained [2]: 4 h
- ability to inhibit constitutive phosphorylation of Stat3 [3]: considerable potency
- increase in Stat3 phosphorylation induced by EGF [4]: completely inhibited
- Stat5 phosphorylation [5]: not inhibited
- Akt Ser473 phosphorylation [6]: do not inhibit Akt phosphorylation
- FAK Tyr861 phosphorylation [7]: no reduction of Tyr861 phosphorylation
- concentration of complete inhibition of Stat1 phosphorylation [8]: 5 µM
- survival curves with daily dosing compared with single dose [9]: little change in the survival curves
- inhibition [10]: < 20%

SMILES: CCCC[C@H](NC(=O)/C=C(\C)c1ccc(C(F)(F)P(=O)(OCOC(=O)C(C)(C)C)OCOC(=O)C(C)(C)C)cc1)C(=O)N1C[C@@H]2C[C@@H]2[C@@H]1C(=O)N[C@@H](CCC(N)=O)C(C)OCc1ccccc1 (stereo partly drawn) [compound 36]
- effect on pStat3 band at 25 µM [2]: only partially reduced
- concentration with noticeable inhibition of pStat3 [2]: ≥ 25 µM
- fold less potent at inhibiting Stat3 phosphorylation ([2]; relative to 35): 20–25 fold

SMILES: CCCC[C@H](NC(=O)/C=C(\C)c1ccc(C(F)(F)P(=O)(OCOC(=O)C(C)(C)C)OCOC(=O)C(C)(C)C)cc1)C(=O)N1C[C@H]2C[C@H]2[C@H]1C(=O)N[C@H](C)CCC(N)=O [compound 37]
- concentration at which pStat3 was completely inhibited [2]: 0.5 µM
- time at which pStat3 formation was completely inhibited [2]: 30 min
- time for which complete inhibition of pStat3 was sustained [2]: 4 h
- ability to inhibit constitutive phosphorylation of Stat3 [3]: considerable potency
- increase in Stat3 phosphorylation induced by EGF [4]: completely inhibited
- Stat5 phosphorylation [5]: not inhibited
- Akt Ser473 phosphorylation [6]: do not inhibit Akt phosphorylation
- FAK Tyr861 phosphorylation [7]: no reduction of Tyr861 phosphorylation
- concentration of complete inhibition of Stat1 phosphorylation [8]: 5 µM

SMILES: CCCC[C@H](NC(=O)/C=C(\C)c1ccc(C(F)(F)P(=O)(OCOC(=O)C(C)(C)C)OCOC(=O)C(C)(C)C)cc1)C(=O)N1C[C@@H]2C[C@@H]2[C@@H]1C(=O)N[C@H](C)CCC(N)=O [compound 38]
- effect on pStat3 band at 25 µM [2]: only partially reduced

SMILES: CCCC[C@H](NC(=O)/C=C(\C)c1ccc(C(F)(F)P(=O)(OCOC(=O)C(C)(C)C)OCOC(=O)C(C)(C)C)cc1)C(=O)N1CC2CC2C1C(=O)NCCNC(N)=O (stereo partly drawn) [compound 39]
- concentration at which pStat3 was completely inhibited [2]: 5 µM
- inhibition of the phosphorylation of Stat3 up to 1 µM ([2]; MDA-MB-468, up to 1 µM, 2 h): little inhibition

SMILES: CCOP(=O)(OCC)C(F)(F)c1ccc(/C(C)=C/C(=O)N[C@H]2CCc3cccc4c3N(C2=O)[C@H](C(=O)N[C@H](C)CCC(N)=O)C4)cc1 [compound 40]
- effect on pStat3 band at 25 µM [2]: no effect on Stat3 phosphorylation

SMILES: Cc1nc(Nc2ncc(C(=O)Nc3c(C)cccc3Cl)s2)cc(N2CCN(CCO)CC2)n1 [dasatinib]
- levels of Tyr861 phosphorylation on treatment [11]: decrease
